Measured values published in ChEMBL document CHEMBL1759994, “The discovery and synthesis of potent zwitterionic inhibitors of renin” (Bioorg Med Chem Lett, 2011).

Experiments:
Blood [1] = assay: Metabolic stability in rhesus monkey whole blood assessed as conversion to (1R,2R)-2-((3-(((3R,4S)-N-cyclopropyl-4-(4-(2-(2,6-dichloro-4-methylphenoxy)ethoxy)phenyl)piperidine-3-carboxamido)methyl)-5-(3-methoxypropyl)phenoxy)methyl)cyclopropanecarboxylic acid after 20 mins; assay type: ADME, tissue-based, Macaca mulatta
Blood [2] = assay: Metabolic stability in Sprague-Dawley rat whole blood assessed as conversion to (1R,2R)-2-((3-(((3R,4S)-N-cyclopropyl-4-(4-(2-(2,6-dichloro-4-methylphenoxy)ethoxy)phenyl)piperidine-3-carboxamido)methyl)-5-(3-methoxypropyl)phenoxy)methyl)cyclopropanecarboxylic acid after 20 mins; assay type: ADME, tissue-based
Summary of the method: (§1)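 Prodrugs were incubated for 20 min in rat or human whole blood, or in rat or human liver S9 fraction (n = 2). The read-out was % conversion to the parent carboxylic acid.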

Blood [3] = assay: Metabolic stability in human whole blood assessed as conversion to (1R,2R)-2-((3-(((3R,4S)-N-cyclopropyl-4-(4-(2-(2,6-dichloro-4-methylphenoxy)ethoxy)phenyl)piperidine-3-carboxamido)methyl)-5-(3-methoxypropyl)phenoxy)methyl)cyclopropanecarboxylic acid after 20 mins; assay type: ADME, tissue-based; summary of the method: as §1
Liver [4] = assay: Metabolic stability in Sprague-Dawley rat liver S9 fraction assessed as conversion to (1R,2R)-2-((3-(((3R,4S)-N-cyclopropyl-4-(4-(2-(2,6-dichloro-4-methylphenoxy)ethoxy)phenyl)piperidine-3-carboxamido)methyl)-5-(3-methoxypropyl)phenoxy)methyl)cyclopropanecarboxylic acid after 20 mins; assay type: ADME, subcellular; conditions: s9, 20 min; summary of the method: as §1
Liver [5] = assay: Metabolic stability in human liver S9 fraction assessed as conversion to (1R,2R)-2-((3-(((3R,4S)-N-cyclopropyl-4-(4-(2-(2,6-dichloro-4-methylphenoxy)ethoxy)phenyl)piperidine-3-carboxamido)methyl)-5-(3-methoxypropyl)phenoxy)methyl)cyclopropanecarboxylic acid after 20 mins; assay type: ADME, subcellular; conditions: s9, 20 min; summary of the method: as §1
Renin [6] = biological target: T1, Renin (Homo sapiens, UniProt P00797); assay: Inhibition of human recombinant renin in human citreated-plasma
T1 sequence (P00797 whole entry): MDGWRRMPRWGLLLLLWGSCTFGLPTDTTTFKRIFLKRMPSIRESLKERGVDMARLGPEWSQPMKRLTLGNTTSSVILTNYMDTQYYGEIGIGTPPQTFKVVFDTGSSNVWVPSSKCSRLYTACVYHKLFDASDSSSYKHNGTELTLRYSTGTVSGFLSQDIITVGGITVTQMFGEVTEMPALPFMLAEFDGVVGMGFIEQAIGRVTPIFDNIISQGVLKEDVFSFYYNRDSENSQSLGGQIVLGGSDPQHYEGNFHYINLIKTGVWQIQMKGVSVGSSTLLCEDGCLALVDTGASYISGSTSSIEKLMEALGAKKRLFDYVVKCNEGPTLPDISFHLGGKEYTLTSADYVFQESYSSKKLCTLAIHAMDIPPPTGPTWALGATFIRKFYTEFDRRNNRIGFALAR

[7] = biological target: Voltage-gated inwardly rectifying potassium channel KCNH2 (Homo sapiens, UniProt Q12809); assay: Binding affinity to human ERG
Cytochrome P450 3A4 [8] = biological target: T2, Cytochrome P450 3A4 (Homo sapiens, UniProt P08684); assay: Inhibition of human CYP3A4 in human liver microsomes assessed as formation of 6beta-hydroxy-testosterone using testosterone as substrate by high throughput mass spectrometry in absence of NADPH; assay type: ADME, Microsome
Cytochrome P450 3A4 [9] = biological target: T2, Cytochrome P450 3A4; assay: Inhibition of human CYP3A4 in human liver microsomes assessed as formation of 6beta-hydroxy-testosterone using testosterone as substrate by high throughput mass spectrometry preincubated for 30 mins in presence of NADPH; assay type: ADME, Microsome
CYP3A4 = CYP3A4 (Homo sapiens, UniProt P08684); assay: Ratio of IC50 for human CYP3A4 in absence of NADPH to IC50 for human CYP3A4 preincubated for 30 mins in presence of NADPH; conditions: read-out: Ratio IC50
[10] = Metabolic stability in dog whole blood assessed as conversion to (1R,2R)-2-((3-(((3R,4S)-N-cyclopropyl-4-(4-(2-(2,6-dichloro-4-methylphenoxy)ethoxy)phenyl)piperidine-3-carboxamido)methyl)-5-(3-methoxypropyl)phenoxy)methyl)cyclopropanecarboxylic acid after 20 mins; assay type: ADME, tissue-based, Canis lupus familiaris
Renin [11] = biological target: T1, Renin; assay: Inhibition of human recombinant renin in PBS buffer using tetradecapeptide at pH 7.4
[12] = Oral bioavailability in Sprague-Dawley rat at 30 mg/kg as 0.5% methocel suspension; assay type: ADME, organism-based; conditions: in vivo
[13] = AUC (0 to 24 hrs) in Sprague-Dawley rat at 30 mg/kg, po as 0.5% methocel suspension; assay type: ADME, organism-based; set-up: time < 24 hr, dose 30 mg/kg, route oral; conditions: plasma
[14] = Oral bioavailability in Beagle dog at 3 mg/kg in 0.5% methocel; assay type: ADME, organism-based, Canis lupus familiaris; conditions: in vivo
[15] = AUC (0 to 24 hrs) in Beagle dog at 3 mg/kg, po in 0.5% methocel; assay type: ADME, organism-based, Canis lupus familiaris; set-up: time < 24 hr, dose 3 mg/kg, route oral; conditions: plasma
[16] = Oral bioavailability in Sprague-Dawley rat at 30 mg/kg in 60% PEG 200; assay type: ADME, organism-based; conditions: in vivo
[17] = AUC (0 to 24 hrs) in Sprague-Dawley rat at 30 mg/kg, po in 60% PEG 200; assay type: ADME, organism-based; set-up: time < 24 hr, dose 30 mg/kg, route oral; conditions: plasma
[18] = Oral bioavailability in Sprague-Dawley rat at 30 mg/kg in 60% PEG 200 at PH 2.5; assay type: ADME, organism-based; conditions: in vivo
[19] = AUC (0 to 24 hrs) in Sprague-Dawley rat at 30 mg/kg, po in 60% PEG 200 at PH 2.5; assay type: ADME, organism-based; set-up: time < 24 hr, dose 30 mg/kg, route oral; conditions: plasma
[20] = Oral bioavailability in Sprague-Dawley rat at 30 mg/kg in peanut oil; assay type: ADME, organism-based; conditions: in vivo
[21] = AUC (0 to 24 hrs) in Sprague-Dawley rat at 30 mg/kg, po in peanut oil; assay type: ADME, organism-based; set-up: time < 24 hr, dose 30 mg/kg, route oral; conditions: plasma
[22] = Oral bioavailability in Sprague-Dawley rat at 30 mg/kg in lyposin 2; assay type: ADME, organism-based; conditions: in vivo
[23] = AUC (0 to 24 hrs) in Sprague-Dawley rat at 30 mg/kg, po in lyposin 2; assay type: ADME, organism-based; set-up: time < 24 hr, dose 30 mg/kg, route oral; conditions: plasma
[24] = Oral bioavailability in Sprague-Dawley rat at 30 mg/kg in Na salt in 0.5% methocel; assay type: ADME, organism-based; conditions: in vivo
[25] = AUC (0 to 24 hrs) in Sprague-Dawley rat at 30 mg/kg, po in Na salt in 0.5% methocel; assay type: ADME, organism-based; set-up: time < 24 hr, dose 30 mg/kg, route oral; conditions: plasma
[26] = Oral bioavailability in Sprague-Dawley rat at 30 mg/kg in Ca salt in 0.5% methocel; assay type: ADME, organism-based; conditions: in vivo
[27] = AUC (0 to 24 hrs) in Sprague-Dawley rat at 30 mg/kg, po in Ca salt in 0.5% methocel; assay type: ADME, organism-based; set-up: time < 24 hr, dose 30 mg/kg, route oral; conditions: plasma
[28] = Bioavailability in Sprague-Dawley rat at 20 mg/kg, intra-duodenum in 5% dextrose; assay type: ADME, organism-based; conditions: in vivo
Summary of the method: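 Rats were dosed directly into the duodenum at 20 mg/kg in 5% dextrose, 1 mL/kg. Bioavailability was calculated for the parent carboxylic acid.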

[29] = Clearance in Sprague-Dawley rat at 30 mg/kg, po in 0.5% methocel and 3 to 5 mg/kg, iv in 60% PEG 200; conditions: in vivo

T2 sequence (P08684 whole entry): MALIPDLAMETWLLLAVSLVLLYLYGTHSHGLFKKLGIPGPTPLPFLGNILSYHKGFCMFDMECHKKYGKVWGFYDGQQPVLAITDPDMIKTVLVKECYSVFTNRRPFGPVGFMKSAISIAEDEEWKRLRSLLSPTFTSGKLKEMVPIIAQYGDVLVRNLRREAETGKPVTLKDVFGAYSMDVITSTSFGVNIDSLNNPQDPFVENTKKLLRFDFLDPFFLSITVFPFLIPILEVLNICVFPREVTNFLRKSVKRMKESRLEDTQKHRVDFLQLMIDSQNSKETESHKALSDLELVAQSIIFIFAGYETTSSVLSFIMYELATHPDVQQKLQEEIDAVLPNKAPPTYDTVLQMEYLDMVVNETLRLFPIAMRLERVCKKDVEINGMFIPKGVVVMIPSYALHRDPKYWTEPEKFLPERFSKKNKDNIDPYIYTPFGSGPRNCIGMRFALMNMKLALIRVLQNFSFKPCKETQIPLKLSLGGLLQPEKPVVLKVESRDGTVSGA
Sequence of Voltage-gated inwardly rectifying potassium channel KCNH2 (Q12809 whole entry): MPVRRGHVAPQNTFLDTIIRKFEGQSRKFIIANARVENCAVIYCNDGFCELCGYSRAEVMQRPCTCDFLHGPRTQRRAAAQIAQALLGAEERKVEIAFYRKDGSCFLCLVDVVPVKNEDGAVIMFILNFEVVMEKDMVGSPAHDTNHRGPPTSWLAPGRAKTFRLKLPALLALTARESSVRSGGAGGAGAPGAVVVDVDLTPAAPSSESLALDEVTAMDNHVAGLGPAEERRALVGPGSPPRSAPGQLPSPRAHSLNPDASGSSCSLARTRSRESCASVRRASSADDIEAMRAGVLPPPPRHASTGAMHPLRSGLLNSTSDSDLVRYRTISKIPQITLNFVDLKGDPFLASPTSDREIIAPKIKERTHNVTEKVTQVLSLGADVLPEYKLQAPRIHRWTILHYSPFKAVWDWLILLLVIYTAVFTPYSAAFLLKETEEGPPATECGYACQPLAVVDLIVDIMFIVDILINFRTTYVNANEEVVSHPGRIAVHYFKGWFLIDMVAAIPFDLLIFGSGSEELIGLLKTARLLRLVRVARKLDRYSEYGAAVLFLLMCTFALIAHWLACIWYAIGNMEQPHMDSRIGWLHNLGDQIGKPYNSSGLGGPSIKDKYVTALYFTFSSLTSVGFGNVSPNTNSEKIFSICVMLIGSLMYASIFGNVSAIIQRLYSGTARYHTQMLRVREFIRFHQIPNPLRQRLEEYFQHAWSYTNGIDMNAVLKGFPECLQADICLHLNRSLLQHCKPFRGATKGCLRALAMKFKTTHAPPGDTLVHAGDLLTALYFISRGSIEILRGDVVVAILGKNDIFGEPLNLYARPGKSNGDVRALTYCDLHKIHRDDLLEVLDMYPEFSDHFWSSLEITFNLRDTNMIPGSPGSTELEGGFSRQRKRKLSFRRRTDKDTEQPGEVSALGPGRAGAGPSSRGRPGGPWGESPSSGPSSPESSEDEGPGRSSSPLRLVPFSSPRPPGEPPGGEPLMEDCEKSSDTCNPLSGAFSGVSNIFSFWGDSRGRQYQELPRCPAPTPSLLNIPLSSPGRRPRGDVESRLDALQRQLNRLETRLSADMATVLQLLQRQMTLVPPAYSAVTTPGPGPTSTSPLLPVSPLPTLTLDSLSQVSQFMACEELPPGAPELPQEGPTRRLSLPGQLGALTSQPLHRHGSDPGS
Sequence of CYP3A4 (P08684 whole entry): as the sequence (P08684 whole entry) above

Structure (SMILES): CCOC(=O)[C@H]1C[C@@H]1COc1cc(CCCOC)cc(CN(C(=O)[C@H]2CNCC[C@@H]2c2ccc(OCCOc3c(Cl)cc(C)cc3Cl)cc2)C2CC2)c1
- Activity (Blood [1]): 15%
- Activity (Blood [2]): 99%
- Activity (Blood [3]): 3%
- Activity (Liver [4]): 60%
- Activity (Liver [5]): 56%
- IC50 (Renin [6]): 11 nM
- Ki [7]: 80 nM
- IC50 (Cytochrome P450 3A4 [8]): 19300 nM
- IC50 (Cytochrome P450 3A4 [9]): 1400 nM
- IC50 shift (CYP3A4): 14
- Activity [10]: 2%
- IC50 (Renin [11]): 0.064 nM
- bioavailability [12]: 52%
- AUC(0-t) at 24 h [13]: 5.7 µM·h
- bioavailability [14]: 6%
- AUC(0-t) at 24 h [15]: 0.01 µM·h

Structure (SMILES): COCCCc1cc(CN(C(=O)[C@H]2CNCC[C@@H]2c2ccc(OCCOc3c(Cl)cc(C)cc3Cl)cc2)C2CC2)cc(OC[C@H]2C[C@@H]2C(=O)O)c1
- IC50 (Renin [6]): 1.1 nM
- Ki [7]: 1070 nM
- IC50 (Cytochrome P450 3A4 [8]): > 50000 nM
- IC50 (Cytochrome P450 3A4 [9]): > 50000 nM
- IC50 (Renin [11]): 0.027 nM
- bioavailability [12]: 1%
- AUC(0-t) at 24 h [13]: 0.1 µM·h
- bioavailability [16]: 4%
- AUC(0-t) at 24 h [17]: 0.5 µM·h
- bioavailability [18]: 1%
- AUC(0-t) at 24 h [19]: 0.1 µM·h
- bioavailability [20]: 1%
- AUC(0-t) at 24 h [21]: 0.1 µM·h
- bioavailability [22]: 0%
- AUC(0-t) at 24 h [23]: 0.03 µM·h
- bioavailability [24]: 1%
- AUC(0-t) at 24 h [25]: 0.1 µM·h
- bioavailability [26]: 0%
- AUC(0-t) at 24 h [27]: 0.3 µM·h
- bioavailability [28]: 0%
- clearance [29]: 60 mL/min/kg
